Reference: publication PMC3387347 (Investigational new drugs, 2012)

Experiments:
[1] = In vivo cassette dosing pharmacokinetic study in normal mice; parameters: species or system mouse; conditions: for AUCb: normal brain; for Kp / clearance / Vd: male, ICR, mouse, 5 mg/kg, normal mice; for Kp: brain, intravenous, Pb (brain partition coefficient, AUCb/AUCp); for clearance / Vd: plasma, iv; for clearance: CL (total systemic clearance); for Vd: Vd (apparent volume of distribution)
Procedure, shortened: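 Adult male ICR mice each received a compound mixture in NMP:PEG300:water (1:4:5 by volume) as an IV bolus into a lateral tail vein. The dose was about 5 mg/kg per compound, with one compound at 1.67 mg/kg. Plasma and brain were collected at various times, stored at −80°C and quantified by LC/MS/MS. AUCb was derived by noncompartmental analysis.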

[2] = mice; cited from earlier work
Pgp = conditions: cited from earlier work
[3] = cassette B, IV approximately 5 mg/kg
[4] = cassette C, IV approximately 5 mg/kg

COc1cc2ncnc(Nc3ccc(F)c(Cl)c3)c2cc1OCCCN1CCOCC1 [Gefitinib]
AUCb ([1]; cassette A, IV approximately 5 mg/kg (ON271320 1.67 mg/kg)): 1968.6 ng·h/g
AUCb [1, 3]: 2685.2 ng·h/g
AUCb [1, 4]: 3491.2 ng·h/g
Kp [1, 3]: 2.5
Kp [1, 4]: 1.9
clearance [1, 3]: 71.7 mL/min/kg
clearance [1, 4]: 43.3 mL/min/kg
Vd [1, 3]: 9.9 L/kg
Vd [1, 4]: 8.9 L/kg
bound to plasma proteins [2]: 95%
concentration reported to inhibit Pgp (Pgp): 100 µM
